Reference: ChEMBL document CHEMBL1240507, “Peptidic HIV integrase inhibitors derived from HIV gene products: structure-activity relationship studies” (Bioorg Med Chem, 2010)
The source made the active and inactive calls. The calls are words filed in the database; no cut-off is given here.

What was measured:
[1] = system: Human immunodeficiency virus 1; assay: Antiviral activity against HIV1 HXB2 infected in human MT4 cells assessed as protection against virus-induced cell death at 10 uM after 6 to 7 days by luciferase assay; format: functional, organism-based
Method in brief: (§1)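 MT-4 luciferase reporter cells (1×10^3 cells) were infected with HIV-1 HXB2 in the presence of peptides at various concentrations. At 6–7 days post-infection, cells were lysed and luciferase activity was read by chemiluminescence.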

[2] = system: Human immunodeficiency virus 1; assay: Antiviral activity against HIV1 HXB2 infected in human MT4 cells assessed as protection against virus-induced cell death after 6 to 7 days by luciferase assay; format: functional, organism-based; method in brief: as §1
MT4 [3] = assay: Cytotoxicity against human MT4 cells at 10 uM after 6 to 7 days; format: cell-based; settings: mt4, 10 µM
[4] = system: Human immunodeficiency virus 1; assay: Antiviral activity against HIV1 HXB2 infected in human MT4 cells assessed as protection against virus-induced cell death at 2.5 to 5 uM after 6 to 7 days by luciferase assay; format: functional, organism-based; method in brief: as §1
MT4 [5] = assay: Cytotoxicity against human MT4 cells at >5 uM after 6 to 7 days; format: cell-based
[6] = system: Human immunodeficiency virus 1; assay: Antiviral activity against HIV1 HXB2 infected in human MT4 cells assessed as protection against virus-induced cell death at 5 uM after 6 to 7 days by luciferase assay; format: functional, organism-based
Method in brief: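 MT-4 luciferase reporter cells (1×10^3 per well) infected with HIV-1 HXB2 while exposed to a range of peptide concentrations. After 6–7 days post-infection, cells were lysed, luciferase activity was measured with a Steady-Glo kit, and chemiluminescence was read on a luminometer.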

[7] = biological target: T1, Human immunodeficiency virus type 1 integrase (Human immunodeficiency virus 1, UniProt Q7ZJM1); assay: Inhibition of HIV1 integrase 3'-processing activity expressed in Escherichia coli after 60 mins
T1 sequence (Q7ZJM1 whole entry): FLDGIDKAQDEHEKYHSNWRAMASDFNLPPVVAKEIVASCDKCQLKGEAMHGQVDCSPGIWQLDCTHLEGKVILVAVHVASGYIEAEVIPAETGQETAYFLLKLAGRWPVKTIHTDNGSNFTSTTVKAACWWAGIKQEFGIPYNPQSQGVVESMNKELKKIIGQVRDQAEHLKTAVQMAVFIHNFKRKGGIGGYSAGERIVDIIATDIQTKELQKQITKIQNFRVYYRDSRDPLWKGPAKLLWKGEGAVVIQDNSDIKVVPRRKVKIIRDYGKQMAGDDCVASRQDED
Method in brief: (§2)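 Recombinant IN was expressed in and purified from E. coli, with 10% glycerol in all buffers. Reactions contained 400 nM IN, 20 nM 5'-end [³²P]-labeled oligonucleotide substrate and inhibitor at varied concentrations, with 10% DMSO alone as control. Reactions were stopped with EDTA/formamide loading dye. IC50 came from a logistic nonlinear fit.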

[8] = biological target: T1, Human immunodeficiency virus type 1 integrase; assay: Inhibition of HIV1 integrase strand transfer activity expressed in Escherichia coli after 60 mins; method in brief: as §2
[9] = system: Human immunodeficiency virus 1; assay: Antiviral activity against HIV1 HXB2 infected in human MT4 cells assessed as protection against virus-induced cell death at 1.25 uM after 6 to 7 days by luciferase assay; format: functional, organism-based; method in brief: as §1

| Compound | Activity [2] | Activity (MT4 [3]) | other results |
| --- | --- | --- | --- |
| CC[C@H](C)[C@H](NC(=O)[C@H](CCCNC(=N)N)NC(=O)[C@H](Cc1ccccc1)NC(=O)[C@H](Cc1cnc[nH]1)NC(=O)[C@@H](NC(=O)[C@H](Cc1ccccc1)NC(=O)[C@H](CC(C)C)NC(=O)[C@H](CC(C)C)NC(=O)[C@H](CCC(N)=O)NC(=O)[C@H](CCC(N)=O)NC(=O)[C@H](CC(C)C)NC(=O)[C@H](CCCCN)NC(=O)[C@H](CCCNC(=N)N)NC(=O)[C@@H](NC(=O)[C@@H](NC(=O)[C@H](CCC(=O)O)NC(=O)[C@H](CCC(=O)O)NC(C)=O)[C@@H](C)CC)[C@@H](C)CC)[C@@H](C)CC)C(=O)NCC(=O)N[C@@H](CCCNC(=N)N)C(=O)N[C@@H](CCCNC(=N)N)C(=O)N[C@@H](CCCNC(=N)N)C(=O)N[C@@H](CCCNC(=N)N)C(=O)N[C@@H](CCCNC(=N)N)C(=O)N[C@@H](CCCNC(=N)N)C(=O)N[C@@H](CCCNC(=N)N)C(=O)N[C@@H](CCCNC(=N)N)C(N)=O | – | – | Activity [1]: inactive |
| Ac-LQQLAFIHFRIGRRRRRRRR-NH2 | Dose-dependent effect | Toxic | – |
| Ac-EAIERILKQLLFIHFRIGRRRRRRRR-NH2 | – | – | Activity [4]: Active |
| Ac-EAEIRIKQQLLFIHFRIGRRRRRRRR-NH2 | – | – | Activity [1]: Active |
| Ac-LQQLLFIHFRAGRRRRRRRR-NH2 | Dose-dependent effect | – | – |
| Ac-LAQLLFIHFRIGRRRRRRRR-NH2 | Dose-dependent effect | Toxic | – |
| Ac-LQQLLFIHARIGRRRRRRRR-NH2 | Dose-dependent effect | Toxic | – |
| Ac-LQQLLFIHFAIGRRRRRRRR-NH2 | Dose-dependent effect | Toxic | – |
| CC[C@H](C)[C@H](NC(=O)[C@H](C)NC(=O)[C@H](CCC(=O)O)NC(C)=O)C(=O)N[C@H](C(=O)N[C@@H](CCCNC(=N)N)C(=O)N[C@H](C(=O)N[C@@H](CC(C)C)C(=O)N[C@@H](CCC(N)=O)C(=O)N[C@@H](CCC(N)=O)C(=O)N[C@@H](CC(C)C)C(=O)N[C@@H](CC(C)C)C(=O)N[C@@H](Cc1ccccc1)C(=O)N[C@H](C(=O)N[C@@H](CCC(=O)O)C(=O)N[C@@H](Cc1ccccc1)C(=O)N[C@@H](CCCNC(=N)N)C(=O)N[C@H](C(=O)N[C@@H](CCCCN)C(=O)N[C@@H](CCCNC(=N)N)C(=O)N[C@@H](CCCNC(=N)N)C(=O)N[C@@H](CCCNC(=N)N)C(=O)N[C@@H](CCCNC(=N)N)C(=O)N[C@@H](CCCNC(=N)N)C(=O)N[C@@H](CCCNC(=N)N)C(=O)N[C@@H](CCCNC(=N)N)C(=O)N[C@@H](CCCNC(=N)N)C(N)=O)[C@@H](C)CC)[C@@H](C)CC)[C@@H](C)CC)[C@@H](C)CC | – | – | Activity [4]: Active |
| Ac-EEIIRKLQQLLFIEFRIKRRRRRRRR-NH2 | – | – | Activity [1]: inactive |
| Ac-EAIIRILQQLEFIHKRIGRRRRRRRR-NH2 | – | – | Activity [4]: Active |
| Ac-EAIIRILQELLFKHFRIGRRRRRRRR-NH2 | – | – | Activity [1]: inactive |
| Ac-LQQLLFAHFRIGRRRRRRRR-NH2 | Dose-dependent effect | – | Activity (MT4 [5]): Toxic; Activity [6]: inactive |
| CC[C@H](C)[C@H](NC(=O)[C@H](CCCNC(=N)N)NC(=O)[C@H](Cc1ccccc1)NC(=O)[C@H](Cc1cnc[nH]1)NC(=O)[C@@H](NC(=O)[C@H](Cc1ccccc1)NC(=O)[C@H](CC(C)C)NC(=O)[C@H](CC(C)C)NC(=O)[C@H](CCC(N)=O)NC(=O)[C@H](CCC(N)=O)NC(=O)[C@H](CC(C)C)NC(C)=O)[C@@H](C)CC)C(=O)NCC(=O)N[C@@H](CCCNC(=N)N)C(=O)N[C@@H](CCCNC(=N)N)C(=O)N[C@@H](CCCNC(=N)N)C(=O)N[C@@H](CCCNC(=N)N)C(=O)N[C@@H](CCCNC(=N)N)C(=O)N[C@@H](CCCNC(=N)N)C(=O)N[C@@H](CCCNC(=N)N)C(=O)N[C@@H](CCCNC(=N)N)C(N)=O | – | Toxic | IC50 [7]: 130 nM; IC50 [8]: 60 nM |
| Ac-LQQLLAIHFRIGRRRRRRRR-NH2 | Dose-dependent effect | Toxic | Activity [6]: inactive |
| Ac-LQQALFIHFRIGRRRRRRRR-NH2 | Dose-dependent effect | Toxic | – |
| CC[C@H](C)[C@H](NC(=O)[C@H](C)NC(=O)[C@H](CCC(=O)O)NC(C)=O)C(=O)N[C@H](C(=O)N[C@@H](CCCNC(=N)N)C(=O)N[C@H](C(=O)N[C@@H](CC(C)C)C(=O)N[C@@H](CCC(N)=O)C(=O)N[C@@H](CCC(N)=O)C(=O)N[C@@H](CC(C)C)C(=O)N[C@@H](CC(C)C)C(=O)N[C@@H](Cc1ccccc1)C(=O)N[C@H](C(=O)N[C@@H](Cc1cnc[nH]1)C(=O)N[C@@H](Cc1ccccc1)C(=O)N[C@@H](CCCNC(=N)N)C(=O)N[C@H](C(=O)NCC(=O)N[C@@H](CCCNC(=N)N)C(=O)N[C@@H](CCCNC(=N)N)C(=O)N[C@@H](CCCNC(=N)N)C(=O)N[C@@H](CCCNC(=N)N)C(=O)N[C@@H](CCCNC(=N)N)C(=O)N[C@@H](CCCNC(=N)N)C(=O)N[C@@H](CCCNC(=N)N)C(=O)N[C@@H](CCCNC(=N)N)C(N)=O)[C@@H](C)CC)[C@@H](C)CC)[C@@H](C)CC)[C@@H](C)CC | – | – | IC50 [7]: 90 nM; IC50 [8]: 40 nM; Activity [9]: Active; Activity [1]: inactive |
| Ac-LQQLLFIHFRIARRRRRRRR-NH2 | Dose-dependent effect | – | IC50 [7]: 90 nM |
| Ac-AQQLLFIHFRIGRRRRRRRR-NH2 | Dose-dependent effect | – | – |
| Ac-LQQLLFIAFRIGRRRRRRRR-NH2 | Dose-dependent effect | – | Activity (MT4 [5]): Toxic |
| Ac-LQALLFIHFRIGRRRRRRRR-NH2 | Dose-dependent effect | Toxic | – |
